From PubChem BioAssay
E-sel inducer: E-selectin induction in HUVECs, primary screen, imaging, HUVEC, immunofluorescence imaging, single point | normalized: neutral wells 0, TNF-alpha wells 100 | activation, % at 7.58 µM | actives 0.37% (n = 260,000) | P16581;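 active means mean E-selectin-positive cell signal at least 10% of the positive control, reached in at least 60% of replicates, without over 20% cell loss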
Target sequence (P16581 whole entry, looked up): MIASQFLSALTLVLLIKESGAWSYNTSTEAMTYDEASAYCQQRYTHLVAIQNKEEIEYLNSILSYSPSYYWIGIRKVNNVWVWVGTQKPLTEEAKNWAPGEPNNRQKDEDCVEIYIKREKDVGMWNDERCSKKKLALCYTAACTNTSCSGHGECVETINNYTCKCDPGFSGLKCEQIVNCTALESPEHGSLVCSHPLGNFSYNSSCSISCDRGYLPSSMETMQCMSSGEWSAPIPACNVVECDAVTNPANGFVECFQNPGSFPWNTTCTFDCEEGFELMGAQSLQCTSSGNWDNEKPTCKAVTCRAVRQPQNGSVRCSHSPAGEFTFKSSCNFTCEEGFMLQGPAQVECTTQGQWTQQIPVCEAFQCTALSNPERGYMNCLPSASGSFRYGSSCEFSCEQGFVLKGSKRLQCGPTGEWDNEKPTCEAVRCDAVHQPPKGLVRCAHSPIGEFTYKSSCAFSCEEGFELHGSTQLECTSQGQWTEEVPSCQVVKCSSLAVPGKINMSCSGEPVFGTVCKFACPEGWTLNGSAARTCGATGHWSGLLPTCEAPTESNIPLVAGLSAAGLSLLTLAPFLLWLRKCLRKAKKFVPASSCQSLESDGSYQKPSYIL
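Read-out: % PE-positive cells | Test system: HUVEC | Doses: One compound dose added by pin transfer | Buffer or medium: EGM-2 over gelatin coat | Signal: Immunofluorescence imaging | Benchmarks: TNF-alpha, DMSO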
Large screens that a line does not name were inactive. Shown is part of a subset that was picked to be rich in hits.

O=C(C[C@H]1CC[C@H]2[C@@H](COC[C@@H](O)CN2C(=O)c2ccccc2F)O1)N1CCN(c2ccccc2)CC1	none
C[C@@H]1CN([C@H](C)CO)S(=O)(=O)c2ccc(-c3ccccc3)cc2O[C@H]1CN(C)C(=O)c1ccc2c(c1)OCO2	none
C[C@@H]1CN([C@H](C)CO)S(=O)(=O)c2ccc(-c3cccnc3)cc2O[C@@H]1CN(C)CC1CCOCC1	none
O=C(O)CC1C(=O)NCCN1Cc1cccs1 (configuration not stated)	E-sel inducer 85
Cc1noc(C)c1NC(=O)Nc1ccc2c(c1)CC(=O)N([C@@H](C)CO)C[C@@H](C)[C@@H](CN(C)C(=O)Nc1ccc(F)cc1)O2	none
Cc1ccc(-c2ccc3c(c2)O[C@H](CN(C)C(=O)CC2CC2)[C@@H](C)CN([C@@H](C)CO)S3(=O)=O)cc1	none
O=C(CN(Cc1ccccc1)C(=O)CNS(=O)(=O)c1ccc(F)cc1)NCc1ccco1	none
C[C@H]1CN([C@@H](C)CO)C(=O)Cc2cc(NS(=O)(=O)c3cn(C)cn3)ccc2O[C@H]1CN(C)S(=O)(=O)c1ccc(F)cc1	none
C[C@@H]1CN([C@@H](C)CO)C(=O)Cc2cc(NC(=O)CCCCCC(=O)Nc3ccccc3N)ccc2O[C@@H]1CN(C)S(=O)(=O)c1ccccc1	none
CCCNC(=O)N1C[C@@H]2[C@H](c3ccccc31)[C@@H](CO)N2C(=O)c1ccncc1	none
COCCCN(C(=S)NC(=O)C(C)(C)C)c1c(N)n(Cc2ccccc2)c(=O)[nH]c1=O	none
CC(=O)N1[C@@H](CO)[C@@H](c2ccccc2)C12CN(Cc1cc(F)ccc1F)C2	none
CN1/C(=C/C=C(C#N)C#N)C(C)(C)c2ccccc21	none
C[C@H](CO)N1C[C@H](C)[C@H](CN(C)S(=O)(=O)c2cn(C)cn2)Oc2c(NC(=O)CCCCCC(=O)Nc3ccccc3N)cccc2C1=O	none
C/C(=N\NC(=O)C1CC1)c1ccc(Cl)cc1	E-sel inducer 121
CO[C@H]1CN(C)C(=O)c2cccc(C#N)c2OC[C@H]2O[C@H](CC[C@H]2OC)CCN(C)C(=O)[C@H]1C	none
COc1ccc(S(=O)(=O)N(C)C[C@@H]2OCCCC[C@H](C)Oc3ccc(NC(=O)Nc4cccc5ccccc45)cc3C(=O)N([C@H](C)CO)C[C@H]2C)cc1	E-sel inducer 34
CCCNC(=O)N(C)C[C@H]1Oc2ncc(C3=CCCC3)cc2C(=O)N([C@@H](C)CO)C[C@H]1C	none
CC1(C)C(=O)N(c2ccccc2Cl)C(=O)c2ccccc21	none
C[C@@H]1CN([C@@H](C)CO)C(=O)Cc2cc(NS(=O)(=O)c3cccs3)ccc2O[C@H]1CN(C)Cc1ccc(C(F)(F)F)cc1	none
CO[C@@H]1CN(C)C(=O)c2cc(NC(=O)c3cccc(F)c3)ccc2OC[C@@H](C)NC[C@@H]1C	none
CCN(C(=O)Cn1ccc(C(F)(F)F)n1)c1c(N)n(Cc2ccccc2)c(=O)[nH]c1=O	E-sel inducer 110.4
C[C@@H]1CN([C@@H](C)CO)S(=O)(=O)c2ccc(-c3ccccc3)cc2O[C@@H]1CN(C)S(C)(=O)=O	none
Cn1cnc(S(=O)(=O)N2C[C@@H](O)COC[C@@H]3O[C@H](CC(=O)NC4Cc5ccccc5C4)CC[C@H]32)c1	none
CCOC(=O)C1(Cc2ccccc2C)CCCN(C(=O)c2ccnn2C)C1 (configuration not stated)	E-sel inducer 114
COc1ccc(CN(C)C[C@@H]2Oc3ccc(NC(=O)c4ccncc4)cc3CC(=O)N([C@H](C)CO)C[C@@H]2C)cc1	none
Cc1nc(N2CCN(c3ccccn3)CC2)c2c(C)c(C(=O)Nc3ccc(F)cc3F)sc2n1	none
CO[C@@H]1CN(C)C(=O)c2ccc(NC(=O)c3ccc4c(c3)OCO4)cc2OC[C@H](C)N(CCC(F)(F)F)C[C@H]1C	none
COc1ccc(NC(=O)N(C)C[C@@H]2Oc3ccc(NS(=O)(=O)c4cn(C)cn4)cc3CC(=O)N([C@H](C)CO)C[C@H]2C)cc1	none
O=C(Nc1nc(-c2ccccc2)cs1)c1ccc2c(=O)n3c(nc2c1)CCCCC3	none
C[C@H](CO)N1C[C@H](C)[C@@H](CN(C)S(C)(=O)=O)Oc2ccc(NC(=O)CCCCCC(=O)Nc3ccccc3N)cc2C1=O	none
C[C@@H]1CN([C@@H](C)CO)C(=O)c2cc(NC(=O)CCCCCC(=O)Nc3ccccc3N)ccc2O[C@H]1CN(C)Cc1ccc(C(F)(F)F)cc1	none
COc1ccc(NC(=O)N(C)C[C@H]2Oc3c(NC(=O)c4ccc(-c5nccs5)cc4)cccc3C(=O)N([C@@H](C)CO)C[C@@H]2C)cc1	none
COc1ccc2c3c([nH]c2c1)[C@H](CO)N(C(C)=O)CC31CN(S(=O)(=O)c2ccccc2)C1	none
COc1cccc(NC(=O)N2CC(=O)N3[C@H](C2)[C@@H](c2ccc(C4=CCCC4)cc2)[C@@H]3CO)c1	none
CC1(C)C(=O)N(c2ccccc2)C(=O)c2ccccc21	E-sel inducer 52.5
CCOC(=O)C1(Cc2ccccc2C)CCCN(C(=O)c2sccc2C)C1 (configuration not stated)	none
COCC(=O)NC[C@@H]1[C@@H](c2ccc(C3=CCCC3)cc2)[C@H](CO)N1C(C)=O	none
Cc1nc(N2CCN(c3ccccn3)CC2)c2c(C)c(C(=O)Nc3ccc(F)cc3Cl)sc2n1	E-sel inducer 43
COc1ccc2c3c(n(C)c2c1)[C@H](CO)N(Cc1ccc2c(c1)OCO2)CC31CN(C(=O)c2ccc3c(c2)OCO3)C1	none
C[C@H](CO)N1C[C@H](C)[C@H](CN(C)C(=O)c2ccccc2)Oc2ncc(C3=CCCCC3)cc2C1=O	none
C[C@H]1CN([C@@H](C)CO)C(=O)Cc2cc(NC(=O)C3CC3)ccc2O[C@@H]1CN(C)C(=O)Nc1ccc(C(F)(F)F)cc1	none
CCCN1C[C@H](C)[C@H](OC)CN(C)C(=O)c2cc(NC(=O)C3CCOCC3)ccc2OC[C@H]1C	none
COc1ccc(NC(=O)Nc2ccc3c(c2)C(=O)N([C@@H](C)CO)C[C@@H](C)[C@H](CN(C)C(=O)Nc2ccc(C(F)(F)F)cc2)OCCCC[C@@H](C)O3)cc1	none
C[C@H](CO)N1C[C@H](C)[C@@H](CN(C)Cc2ccc(Cl)c(Cl)c2)Oc2ccc(NC(=O)CCCCCC(=O)Nc3ccccc3N)cc2CC1=O	none
C/C=C/c1ccc([C@H]2[C@H](CO)N3C(=O)CN(C(=O)c4ccncc4)C[C@@H]23)cc1	none
C[C@H]1CN([C@@H](C)CO)C(=O)c2cc(-c3ccncc3)cnc2O[C@@H]1CN(C)Cc1cccnc1	none
C[C@H](CO)N1C[C@H](C)[C@@H](CN(C)Cc2ccc(-c3ccccc3)cc2)Oc2ccc(NC(=O)C3CC3)cc2CC1=O	none
C[C@@H]1CN([C@H](C)CO)C(=O)c2cccc(NC(=O)CCCCCC(=O)Nc3ccccc3N)c2O[C@@H]1CN(C)S(=O)(=O)c1cn(C)cn1	E-sel inducer 391
COc1cc(N)c(Cl)cc1C(=O)OCC(=O)NCc1cccs1	E-sel inducer 73
COCC(=O)Nc1ccc2c(c1)C(=O)N(C)[C@H]1CC[C@H](CC(=O)NCc3cccc(F)c3)O[C@H]1CO2	none
CNC[C@H]1Oc2ccc(NS(=O)(=O)c3ccc(OC)cc3)cc2CC(=O)N([C@@H](C)CO)C[C@H]1C	none
CCC(=O)N[C@H]1CC[C@H](CC(=O)NCc2ccccc2F)O[C@H]1CO	none
O=C(c1ccco1)N1CCN(C(=O)C2CC2)CC1	E-sel inducer 36.9
CN1C(=O)c2cc(NC(=O)C3CCOCC3)ccc2OC[C@H]2O[C@@H](CC(=O)O)CC[C@H]21	none
